This note sets out measurements from ChEMBL document CHEMBL3228034, “Cardenolide analogues. 9. Synthesis and biological activity of 17beta-carbomethoxyethylene and 17beta-cyanoethylene 14alpha-H steroids” (J Med Chem, 1979).

The species entered for test [1] is Cavia porcellus. Kind of test: Inhibition of Na+/K+ ATPase-mediated phosphohydrolase activity in guinea pig myocardium up to 10^-4 M after 30 mins. The test is classed as tissue-based. In outline:
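Crude membrane preparation from guinea pig myocardium, holding both (Na+,K+)ATPase and Mg2+-ATPase. Incubated 37 °C, 30 min; substrate consumption under 15% without drug. Activity measured as inorganic phosphate liberated per mg protein per hour. Na+,K+ component taken as total minus Mg2+-ATPase activity, the latter measured without Na+ and K+. Drug range 10^-8–10^-4 M, duplicates.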

The species entered for test [2] is Cavia porcellus. Kind of test: Induction of positive inotropic activity in guinea pig atrium assessed as atrial contractility up to 10^-4 M. The test is classed as functional, tissue-based. The following applies: Cardiac atrium. Put shortly:
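Left auricle from guinea pig in Krebs-Henseleit solution, 32 °C, gassed with O2 containing 5% CO2, resting tension about 1 g. Paced by rectangular pulses (10 ms, 100/min) at 20% above threshold voltage. Change in isometric contraction calculated relative to control atria.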

Active and inactive are the calls of the source.

With `C[C@]12CC[C@H](O)C[C@H]1CC[C@@H]1[C@@H]2CC[C@]2(C)[C@@H](/C=C/C#N)CC[C@@H]12`, in the test filed under Cavia porcellus [1], the inhibition entry is “inactive”. Moreover, in the test listed under Cavia porcellus [2], the outcome was inactive.

For `COC(=O)/C=C/[C@H]1CC[C@H]2[C@@H]3CC[C@H]4C[C@@H](O)CC[C@]4(C)[C@H]3CC[C@]12C`, the inhibition entry in the test filed under Cavia porcellus [1] was “inactive”. The outcome in the test filed under Cavia porcellus [2] was inactive.

`C[C@]12CC[C@H]3[C@@H](CCC4=C[C@@H](O)CC[C@@]43C)[C@@H]1CC[C@@H]2/C=C\C#N`: the inhibition result in the test listed under Cavia porcellus [1] was “inactive”. Moreover, the outcome in the test listed under Cavia porcellus [2] was inactive.

With `C[C@]12CC[C@H](O)C[C@@H]1CC[C@@H]1[C@@H]2CC[C@]2(C)[C@@H](/C=C/C#N)CC[C@@H]12`, in the test filed under Cavia porcellus [1], the inhibition entry was “inactive”. The result in the test filed under Cavia porcellus [2] was inactive.

For `COC(=O)/C=C/[C@H]1CC[C@H]2[C@@H]3CCC4=C[C@@H](O)CC[C@]4(C)[C@H]3CC[C@]12C`, the inhibition entry in the test listed under Cavia porcellus [1] was “inactive”. For the same molecule, the result in the test listed under Cavia porcellus [2] was inactive.

Consider `C[C@]12CC[C@@H](O)C[C@H]1CC[C@@H]1[C@@H]2CC[C@]2(C)[C@@H](/C=C/C#N)CC[C@@H]12`, for which, in the test filed under Cavia porcellus [1], the inhibition entry was “inactive”. For the same molecule, the outcome in the test listed under Cavia porcellus [2] was inactive.

In the case of `COC(=O)/C=C/[C@H]1CC[C@H]2[C@@H]3CC[C@@H]4C[C@H](O)CC[C@]4(C)[C@H]3CC[C@]12C`, the inhibition result in the test filed under Cavia porcellus [1] is “inactive”. Moreover, the result in the test filed under Cavia porcellus [2] was inactive.

Consider `C[C@]12CC[C@H]3[C@@H](CCC4=C[C@@H](O)CC[C@@]43C)[C@@H]1CC[C@@H]2/C=C/C#N`, for which, in the test filed under Cavia porcellus [1], the inhibition entry was “inactive”. Besides, in the test listed under Cavia porcellus [2], the outcome was inactive.

For `C[C@]12CC[C@H](O)C[C@H]1CC[C@@H]1[C@@H]2CC[C@]2(C)[C@@H](/C=C\C#N)CC[C@@H]12`, the inhibition entry in the test listed under Cavia porcellus [1] was “inactive”. The outcome in the test filed under Cavia porcellus [2] was inactive.

For the molecule `COC(=O)/C=C/[C@H]1CC[C@H]2[C@@H]3CC[C@@H]4C[C@@H](O)CC[C@]4(C)[C@H]3CC[C@]12C`, the inhibition result in the test filed under Cavia porcellus [1] was “inactive”. Further, the outcome in the test listed under Cavia porcellus [2] was inactive.

As to `C[C@]12CC[C@@H](O)C[C@H]1CC[C@@H]1[C@@H]2CC[C@]2(C)[C@@H](/C=C\C#N)CC[C@@H]12`, in the test filed under Cavia porcellus [1], the inhibition result was “inactive”. For the same molecule, in the test filed under Cavia porcellus [2], the result was inactive.

For `C[C@]12CC[C@H](O)C[C@@H]1CC[C@@H]1[C@@H]2CC[C@]2(C)[C@@H](/C=C\C#N)CC[C@@H]12`, the inhibition result in the test listed under Cavia porcellus [1] is “inactive”. In the test filed under Cavia porcellus [2], the outcome was inactive.
